CHRM4 agonist – CHRM4 agonism in calcium assay. CHO-K1 hM4/Gqi5, Fluo-8 calcium fluorescence; vehicle 0%, full acetylcholine response 100%. activation, % at 3 µM. 360,000 compounds, 0.14% hits. AID 624127;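 active = activation above the run mean over all test wells plus 3 SD, cut at about 32% in these data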;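 also: peak over basal fluorescence ratio per well then scaled between controls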
Target sequence (P08173 whole entry, looked up): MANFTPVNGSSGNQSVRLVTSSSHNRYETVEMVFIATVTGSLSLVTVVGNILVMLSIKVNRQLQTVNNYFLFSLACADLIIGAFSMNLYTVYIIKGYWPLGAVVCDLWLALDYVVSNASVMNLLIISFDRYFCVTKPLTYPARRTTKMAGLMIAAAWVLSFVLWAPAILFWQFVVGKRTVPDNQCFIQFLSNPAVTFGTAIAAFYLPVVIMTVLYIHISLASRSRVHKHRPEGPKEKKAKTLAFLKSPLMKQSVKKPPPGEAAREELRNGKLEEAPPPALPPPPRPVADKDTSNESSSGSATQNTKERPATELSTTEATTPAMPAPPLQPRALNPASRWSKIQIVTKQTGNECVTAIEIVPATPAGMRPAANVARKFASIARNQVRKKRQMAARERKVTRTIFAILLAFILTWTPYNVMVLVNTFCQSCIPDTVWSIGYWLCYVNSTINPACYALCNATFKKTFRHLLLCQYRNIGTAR
CHRM4 PAM – potentiates acetylcholine response at human M4 receptor. 360,000 compounds, 0.4% hits. AID 624126. activation, % at 3 µM. CHO-K1 hM4/Gqi5, Fluo-8 calcium fluorescence, ACh EC20; 0% = ACh EC20, 100% = maximal ACh;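 active = activation above its plate's cutoff, the mean activation of sample wells plus 3 SD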
CHRM5 agonist – agonists of human muscarinic M5 receptor (CHRM5); P08912; CHO-K1 hM5 cells, Fluo-8 calcium fluorescence; 0% DMSO wells, 100% maximal acetylcholine response; activation, % at 3 µM; 360,000 compounds, 0.19% hits;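 active = activation above the run's mean over test compounds plus 3 SD, cut at about 23% in these data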;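 also: signal is peak over basal fluorescence ratio across the kinetic read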
M5 PAM – positive allosteric modulators of human muscarinic M5 receptor | P08912 | CHO-K1 hM5, Fluo-8 calcium, ACh EC20 PAM; 0% = ACh EC20, 100% = ACh EC100 | activation, % at 3 µM | 360,000 compounds, 0.3% hits | AID 624038;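 active = activation above the run cutoff, the mean activation of all test compounds plus 3 SD, cut at about 18% in these data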
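Assay system: CHO-K1 hM5 cells / Incubation: Fluo-8 loading 80 min at 37 °C plus 30 min room temperature / Technique: Fluo-8 calcium dye fluorescence, kinetic read / Repeats: single replicate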
CHRM4 antagonist – blocks acetylcholine activation of human M4 receptor. P08173. CHO-hM4 cells, ACh EC80, Fluo-8 calcium fluorescence. inhibition, % at 3 µM. 360,000 compounds, 0.73% hits. AID 624125;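 active = inhibition above its plate's cutoff, the mean inhibition of sample wells plus 3 SD, cut at about 27% in these data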
M5 antag – antagonists of human muscarinic M5 receptor (CHRM5); P08912; CHO-hM5 cells, Fluo-8 calcium fluorescence, ACh EC80; inhibition, % at 3 µM; 360,000 compounds, 0.59% hits; AID 624040;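 active = inhibition above a per-plate cutoff, the mean of that plate's test compounds plus 3 SD, cut at about 27% in these data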
Numbers stand for hits. The list is not random: actives were taken first. Their share in the collection is about 1.8%.

Results for CCCC(=O)N/N=C1\CS(=O)(=O)N(C)c2ccsc21 ?
CHRM4 agonist: inactive; CHRM4 PAM: inactive; CHRM5 agonist: inactive; M5 PAM: inactive; CHRM4 antagonist: 51.0; M5 antag: inactive

What do the screens show for `O=C(NNC(=O)c1ccc(Oc2ccc(C3SCCS3)cc2)o1)c1ccc(Cl)cc1`?
CHRM4 agonist: inactive; CHRM4 PAM: inactive; CHRM5 agonist: inactive; M5 PAM: inactive; CHRM4 antagonist: 27; M5 antag: inactive

How did C=CCNc1nc2cc(-c3ccccc3C)sc2c(=O)n1C do in these assays?
CHRM4 agonist: inactive; CHRM4 PAM: inactive; CHRM5 agonist: inactive; M5 PAM: inactive; CHRM4 antagonist: inactive; M5 antag: inactive

How did C[C@H](NC(=O)c1nc[nH]c1C(=O)NCC(=O)OCc1ccccc1)c1ccccc1 do in these assays?
CHRM4 agonist: inactive; CHRM4 PAM: inactive; CHRM5 agonist: inactive; M5 PAM: inactive; CHRM4 antagonist: 28; M5 antag: inactive

How did O=c1c(-c2ccccc2)cocc1-c1ccccc1 do in these assays?
CHRM4 agonist: inactive; CHRM4 PAM: inactive; CHRM5 agonist: inactive; M5 PAM: inactive; CHRM4 antagonist: inactive; M5 antag: inactive

Results for CC(C)[C@@H](C(=O)NCc1ccco1)N1C(=O)N2CCc3c([nH]c4ccccc34)[C@@]2(C)C1=O ?
CHRM4 agonist: inactive; CHRM4 PAM: inactive; CHRM5 agonist: inactive; M5 PAM: inactive; CHRM4 antagonist: inactive; M5 antag: inactive

Results for COc1cc(/C=N/NC(=O)c2nc3ccccn3c2C)cc(OC)c1O ?
CHRM4 agonist: inactive; CHRM4 PAM: inactive; CHRM5 agonist: inactive; M5 PAM: 19; CHRM4 antagonist: inactive; M5 antag: inactive

How did O=C(C(=O)N(Cc1ccccc1)Cc1ccccc1)c1c(-c2ccccc2)[nH]c2ccccc12 do in these assays?
CHRM4 agonist: inactive; CHRM4 PAM: inactive; CHRM5 agonist: inactive; M5 PAM: inactive; CHRM4 antagonist: 31; M5 antag: inactive

What do the screens show for `S=C(NCCCN1CCOCC1)N(Cc1ccccc1)Cc1ccccc1`?
CHRM4 agonist: inactive; CHRM4 PAM: inactive; CHRM5 agonist: inactive; M5 PAM: inactive; CHRM4 antagonist: inactive; M5 antag: 31

Results for CCc1c(-c2ccccc2F)ncn1Cc1cccc(-c2ccccc2)c1 ?
CHRM4 agonist: inactive; CHRM4 PAM: inactive; CHRM5 agonist: inactive; M5 PAM: inactive; CHRM4 antagonist: inactive; M5 antag: inactive

How did Cc1ccc(CS(=O)(=O)CCC(=O)NCCC(C)C)cc1 do in these assays?
CHRM4 agonist: inactive; CHRM4 PAM: 34; CHRM5 agonist: inactive; M5 PAM: inactive; CHRM4 antagonist: inactive; M5 antag: inactive

Results for COc1ccc(CN(C)C(=O)c2ccc(Oc3ccccc3)cc2)cc1F ?
CHRM4 agonist: inactive; CHRM4 PAM: inactive; CHRM5 agonist: inactive; M5 PAM: inactive; CHRM4 antagonist: inactive; M5 antag: inactive

How did CN1CCN(CC#CCC(O)(c2ccccc2)C2CCCC2)CC1 (stereo unspecified) do in these assays?
CHRM4 agonist: inactive; CHRM4 PAM: inactive; CHRM5 agonist: inactive; M5 PAM: inactive; CHRM4 antagonist: inactive; M5 antag: inactive

What do the screens show for `O=C(Cc1ccccc1)NC1(Cc2ccc(O)cc2)CCCCC1`?
CHRM4 agonist: inactive; CHRM4 PAM: inactive; CHRM5 agonist: inactive; M5 PAM: inactive; CHRM4 antagonist: inactive; M5 antag: inactive

What do the screens show for `COc1cc2c(cc1OC)CN(C(=O)c1ccc(S(=O)(=O)N3CCCCC3)cc1)CC2`?
CHRM4 agonist: inactive; CHRM4 PAM: inactive; CHRM5 agonist: inactive; M5 PAM: inactive; CHRM4 antagonist: inactive; M5 antag: inactive

What do the screens show for `CCOc1ccccc1-c1nc(CN2CCCN(C(=O)c3ccco3)CC2)c(C)o1`?
CHRM4 agonist: inactive; CHRM4 PAM: inactive; CHRM5 agonist: inactive; M5 PAM: inactive; CHRM4 antagonist: inactive; M5 antag: inactive

What do the screens show for `CCCOc1cc(NCc2ccccc2)c2ncn(C(C)C)c2c1`?
CHRM4 agonist: inactive; CHRM4 PAM: 24; CHRM5 agonist: inactive; M5 PAM: inactive; CHRM4 antagonist: inactive; M5 antag: inactive

Bioassay records from PubChem.
